≈ marks a conversion by molar mass, not a printed value.
Assay: Cytotoxicity against human […] cells
Type: functional, cell-based
Summary of the method: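 In vitro assay on the human gastric cancer line BGC-823, one of a panel of human cancer lines. Viability was read out by the MTT method, following a previously published procedure.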

SMILES	IC50 [µg/mL]
C=C(C(=O)O)[C@@H]1CC[C@@](C)(O)[C@@H]2CC[C@@](C)(O2)[C@@H](O)CC[C@](C)(O)[C@H](OC(C)=O)C1 [DENDRONPHOLIDE J]	0.2 (≈ 0.467 µM)
C=C(C(=O)O)[C@@H]1CC[C@@](C)(O)[C@@H](OC(C)=O)CCC(=C)[C@@H]2CC[C@@](C)(O2)[C@H](O)C1 [DENDRONPHOLIDE R]	> 10
C=C(C(=O)OC)[C@@H]1CC[C@@](C)(O)[C@@H]2CC[C@@](C)(O2)[C@@H](OC(C)=O)CC[C@]2(C)O[C@H]2C1 [DENDRONPHOLIDE G]	0.02 (≈ 0.0471 µM)
C=C(C(=O)OC)[C@@H]1CC[C@@](C)(O)[C@@H](O)CC/C(C)=C/C/C=C(\C)[C@@H](O)C1 [DENDRONPHOLIDE C]	0.05 (≈ 0.136 µM)
C=C(C(=O)O)[C@@H]1CC[C@@](C)(O)[C@@H]2CC[C@@](C)(O2)[C@@H](OC(C)=O)CC[C@](C)(O)[C@H](O)C1 [DENDRONPHOLIDE I]	> 10
C=C(C(=O)OC)[C@@H]1CC[C@@](C)(O)[C@@H]2CC[C@@](C)(O2)[C@@H](OC(C)=O)C/C=C(\C)[C@H](O)C1 [DENDRONPHOLIDE P]	> 10
C=C1C(=O)O[C@]2(C)CC[C@@H]1C[C@H](O)/C(C)=C/C/C=C(\C)CC[C@@H]2OC(C)=O [DENDRONPHOLIDE A]	> 10
C=C1C(=O)O[C@]2(C)CC[C@@H]1C[C@@H](O)/C(C)=C/C/C=C(\C)CC[C@@H]2OC(C)=O [DENDRONPHOLIDE B]	> 10
C=C(C(=O)O)[C@@H]1CC[C@@](C)(O)[C@@H]2CC[C@@](C)(O2)[C@@H](OC(C)=O)CC[C@](C)(OC)[C@H](O)C1 [DENDRONPHOLIDE K]	> 10
C=C(C(=O)OCC)[C@@H]1CC[C@@](C)(O)[C@@H]2CC[C@@](C)(O2)[C@@H](OC(C)=O)C/C=C(\C)[C@H](O)C1 [DENDRONPHOLIDE O]	> 10
C=C1C(=O)O[C@]2(C)CC[C@@H]1C[C@H](O)/C(C)=C/C/C=C(\C)CC[C@@H]2O	> 10
C=C1C(=O)O[C@]2(C)CC[C@@H]1C[C@@H](OC(C)=O)[C@@]1(C)CC[C@H](O1)[C@@](C)(O)CC[C@@H]2OC(C)=O [DENDRONPHOLIDE Q]	> 10
